Measurements reported in ChEMBL document CHEMBL5724801, “EUbOPEN Chemogenomics Library - Multiplex” (2024).
Several values for one entry are separate records, joined by “and”; a condition that tells them apart may be missing. Identical values can stand only once.

Test system: Fibroblast
Experiment: Multiplex assay against human fibroblast
Assay type: toxicity, cell-based
How it was run: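 Values for tubulin, mitochondrial-mass and membrane-permeability phenotypes are per cents of cells with healthy nuclei. These cells were identified by CellPathfinder machine-learning gating of live cells that had been stained at seeding with Hoechst33342, BioTracker Green Microtubule Cytoskeleton Dye, MitoTracker Red and Annexin V Alexa Fluor 680 and imaged on a CQ1 microscope at 37°C and 5% CO2 after compound addition. The gating first set Hoechst high-intensity objects apart from normal cells, then split normal cells into healthy, pyknosed or fragmented nuclei, and pyknosed cells into mitotic or apoptotic.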

[1] = 12 h, 1 µM, compound concentration 1 uM
[2] = 12 h, 10 µM, compound concentration 10 uM
[3] = 24 h, 1 µM, compound concentration 1 uM
[4] = 24 h, 10 µM, compound concentration 10 uM
[5] = 48 h, 1 µM, compound concentration 1 uM
[6] = 48 h, 10 µM, compound concentration 10 uM

Compound: Cc1ccc(C(C)(O)c2nc3ccccc3s2)c(C)c1 (stereo unspecified)
- Population Apoptotic (%) [1]: 50% and 44%
- Population Fragmented Nuclei (%) [1]: 8% and 22%
- Population Healthy Nuclei (%) [1]: 78% and 48%
- Population Hoechst High Intensity Objects (%) [1]: 0% and 5%
- Population Membrane Permeable-Phenotype (%) [1]: 0% and 3%
- Population Mitochondria Different-Phenotype (%) [1]: 5% and 6%
- Population Mitotic Cells (%) [1]: 50% and 56%
- Population Normal (%) [1]: 99% and 95%
- Population Pyknosed Nuclei (%) [1]: 12% and 29%
- Population Tubulin-Different-Phenotype (%) [1]: 29% and 36%
- Total Cell Count [1]: 125 and 180
- Population Apoptotic (%) [2]: 44% and 22%
- Population Fragmented Nuclei (%) [2]: 11% and 31%
- Population Healthy Nuclei (%) [2]: 72% and 43%
- Population Hoechst High Intensity Objects (%) [2]: 1% and 7%
- Population Membrane Permeable-Phenotype (%) [2]: 0% and 15%
- Population Mitochondria Different-Phenotype (%) [2]: 5% and 6%
- Population Mitotic Cells (%) [2]: 56% and 77%
- Population Normal (%) [2]: 98% and 92%
- Population Pyknosed Nuclei (%) [2]: 16% and 25%
- Population Tubulin-Different-Phenotype (%) [2]: 24% and 60%
- Total Cell Count [2]: 153 and 149
- Population Apoptotic (%) [3]: 31% and 47%
- Population Fragmented Nuclei (%) [3]: 13% and 25%
- Population Healthy Nuclei (%) [3]: 73% and 54%
- Population Hoechst High Intensity Objects (%) [3]: 0% and 5%
- Population Membrane Permeable-Phenotype (%) [3]: 2% and 11%
- Population Mitochondria Different-Phenotype (%) [3]: 7% and 5%
- Population Mitotic Cells (%) [3]: 68% and 52%
- Population Normal (%) [3]: 99% and 94%
- Population Pyknosed Nuclei (%) [3]: 13% and 20%
- Population Tubulin-Different-Phenotype (%) [3]: 22% and 43%
- Total Cell Count [3]: 139 and 173
- Population Apoptotic (%) [4]: 55% and 38%
- Population Fragmented Nuclei (%) [4]: 13% and 27%
- Population Healthy Nuclei (%) [4]: 74% and 46%
- Population Hoechst High Intensity Objects (%) [4]: 4% and 6%
- Population Membrane Permeable-Phenotype (%) [4]: 3% and 12%
- Population Mitochondria Different-Phenotype (%) [4]: 6% and 9%
- Population Mitotic Cells (%) [4]: 44% and 61%
- Population Normal (%) [4]: 95% and 93%
- Population Pyknosed Nuclei (%) [4]: 12% and 25%
- Population Tubulin-Different-Phenotype (%) [4]: 24% and 61%
- Total Cell Count [4]: 152 and 143
- Population Apoptotic (%) [5]: 33% and 50%
- Population Fragmented Nuclei (%) [5]: 16% and 28%
- Population Healthy Nuclei (%) [5]: 73% and 57%
- Population Hoechst High Intensity Objects (%) [5]: 4% and 3%
- Population Membrane Permeable-Phenotype (%) [5]: 0% and 5%
- Population Mitochondria Different-Phenotype (%) [5]: 3% and 6%
- Population Mitotic Cells (%) [5]: 66% and 50%
- Population Normal (%) [5]: 95% and 96%
- Population Pyknosed Nuclei (%) [5]: 9% and 14%
- Population Tubulin-Different-Phenotype (%) [5]: 16% and 39%
- Total Cell Count [5]: 129 and 174
- Population Apoptotic (%) [6]: 53% and 43%
- Population Fragmented Nuclei (%) [6]: 22% and 34%
- Population Healthy Nuclei (%) [6]: 68% and 53%
- Population Hoechst High Intensity Objects (%) [6]: 7%
- Population Membrane Permeable-Phenotype (%) [6]: 2% and 7%
- Population Mitochondria Different-Phenotype (%) [6]: 6% and 7%
- Population Mitotic Cells (%) [6]: 46% and 56%
- Population Normal (%) [6]: 92%
- Population Pyknosed Nuclei (%) [6]: 9% and 12%
- Population Tubulin-Different-Phenotype (%) [6]: 27% and 64%
- Total Cell Count [6]: 156 and 143

Compound: COCCn1c(C)c(C)s/c1=N\C(=O)C1C(C)(C)C1(C)C
- Population Apoptotic (%) [1]: 43% and 40%
- Population Fragmented Nuclei (%) [1]: 18% and 22%
- Population Healthy Nuclei (%) [1]: 69% and 57%
- Population Hoechst High Intensity Objects (%) [1]: 0% and 4%
- Population Membrane Permeable-Phenotype (%) [1]: 0% and 1%
- Population Mitochondria Different-Phenotype (%) [1]: 7% and 5%
- Population Mitotic Cells (%) [1]: 56% and 60%
- Population Normal (%) [1]: 99% and 95%
- Population Pyknosed Nuclei (%) [1]: 11% and 19%
- Population Tubulin-Different-Phenotype (%) [1]: 34% and 32%
- Total Cell Count [1]: 136 and 133
- Population Apoptotic (%) [2]: 64% and 37%
- Population Fragmented Nuclei (%) [2]: 19% and 38%
- Population Healthy Nuclei (%) [2]: 59% and 40%
- Population Hoechst High Intensity Objects (%) [2]: 2% and 6%
- Population Mitochondria Different-Phenotype (%) [2]: 14% and 8%
- Population Mitotic Cells (%) [2]: 35% and 62%
- Population Normal (%) [2]: 97% and 93%
- Population Pyknosed Nuclei (%) [2]: 20% and 21%
- Population Tubulin-Different-Phenotype (%) [2]: 56% and 64%
- Total Cell Count [2]: 167 and 120
- Population Apoptotic (%) [3]: 64% and 54%
- Population Fragmented Nuclei (%) [3]: 15% and 28%
- Population Healthy Nuclei (%) [3]: 72% and 54%
- Population Hoechst High Intensity Objects (%) [3]: 2% and 3%
- Population Membrane Permeable-Phenotype (%) [3]: 1% and 5%
- Population Mitochondria Different-Phenotype (%) [3]: 5%
- Population Mitotic Cells (%) [3]: 35% and 45%
- Population Normal (%) [3]: 97% and 96%
- Population Pyknosed Nuclei (%) [3]: 11% and 17%
- Population Tubulin-Different-Phenotype (%) [3]: 38% and 37%
- Total Cell Count [3]: 122 and 132
- Population Apoptotic (%) [4]: 68% and 33%
- Population Fragmented Nuclei (%) [4]: 20% and 40%
- Population Healthy Nuclei (%) [4]: 59% and 36%
- Population Hoechst High Intensity Objects (%) [4]: 4% and 3%
- Population Membrane Permeable-Phenotype (%) [4]: 0% and 11%
- Population Mitochondria Different-Phenotype (%) [4]: 15% and 19%
- Population Mitotic Cells (%) [4]: 31% and 66%
- Population Normal (%) [4]: 95% and 96%
- Population Pyknosed Nuclei (%) [4]: 19% and 23%
- Population Tubulin-Different-Phenotype (%) [4]: 61% and 66%
- Total Cell Count [4]: 154 and 120
- Population Apoptotic (%) [5]: 60%
- Population Fragmented Nuclei (%) [5]: 23% and 31%
- Population Healthy Nuclei (%) [5]: 63% and 56%
- Population Hoechst High Intensity Objects (%) [5]: 4% and 7%
- Population Membrane Permeable-Phenotype (%) [5]: 0% and 2%
- Population Mitochondria Different-Phenotype (%) [5]: 4%
- Population Mitotic Cells (%) [5]: 40%
- Population Normal (%) [5]: 95% and 92%
- Population Pyknosed Nuclei (%) [5]: 12% and 11%
- Population Tubulin-Different-Phenotype (%) [5]: 43% and 45%
- Total Cell Count [5]: 123 and 140
- Population Apoptotic (%) [6]: 75% and 58%
- Population Fragmented Nuclei (%) [6]: 23% and 49%
- Population Healthy Nuclei (%) [6]: 56% and 34%
- Population Hoechst High Intensity Objects (%) [6]: 7% and 8%
- Population Membrane Permeable-Phenotype (%) [6]: 0% and 14%
- Population Mitochondria Different-Phenotype (%) [6]: 22% and 11%
- Population Mitotic Cells (%) [6]: 25% and 41%
- Population Normal (%) [6]: 92% and 91%
- Population Pyknosed Nuclei (%) [6]: 20% and 16%
- Population Tubulin-Different-Phenotype (%) [6]: 67% and 65%
- Total Cell Count [6]: 151 and 111
